Variants at the floor of the assay were thinned out.
B1: tRNA (parent)
chain: GUUCCGUUGGCGUAAUGGUAACGCGUCUCCCUCCUAAGGAGAAGACUGCGGGUUCGAGUCCCGUACGGAACG

Variants of: B1
Test: yeast fitness relative to wild type (ratio to wild type); higher = fitter; tRNA-Arg(CCU), competitive growth, 37 C, YPD
How it was run: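 Variants of the tRNA-Arg(CCU) gene, chemically synthesised with a 3% per-site mutation rate at 69 sites, were placed at the native genomic locus in Saccharomyces cerevisiae. The pooled strains were competed in YPD at 37°C for 24 hours in six parallel replicates. Gene amplicons from the start population and from each end population were read by 100-nucleotide paired-end sequencing. Darwinian fitness relative to wild type came from changes in genotype frequencies; genotypes needed ≥ 100 starting reads, and estimates < 0.5 were set to 0.5.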
In the case of C11G G17C A40G, the yeast fitness is reported as ≤ 0.5.
With C11G A14C A42U G51C C60U the yeast fitness was ≤ 0.5.
With C11G A21G G50A U64A the yeast fitness was ≤ 0.5.
C11A U47G U64C gave a yeast fitness of 0.531.
Work on C11G A14C G23C G41C yielded a yeast fitness of 0.531.
With C11A U16C C27G G48C the yeast fitness was ≤ 0.5.
With C11G A14U A36U G38C C55U G56C the yeast fitness was ≤ 0.5.
In the case of C11G C29U A69U, the yeast fitness is reported as 0.543.
In the case of C11G A42U, the yeast fitness is reported as 0.608.
Work on C11G A42G yielded a yeast fitness of 0.649.
In the case of C11G A42C, the yeast fitness is reported as 0.636.
With C11G U16A C29U U53C C62G the yeast fitness was ≤ 0.5.
With C11G A14U C24A C61A the yeast fitness was ≤ 0.5.
With C11G C31G C55G C60A the yeast fitness was ≤ 0.5.
In the case of C11G A21U C24U U64A A65G G67U, the yeast fitness is reported as 0.573.
Variant C11G C60G has a yeast fitness of 0.713.
With C11G G12A C31G the yeast fitness was ≤ 0.5.
In the case of C11G A15U A21G G38C, the yeast fitness is reported as 0.604.
For C11G C24U U28C, the yeast fitness was ≤ 0.5.
With C11G G56C the yeast fitness was 0.627.
In the case of C11G A20U C30G C66U, the yeast fitness is reported as ≤ 0.5.
With C11G A36C A57C C66G the yeast fitness was ≤ 0.5.
In the case of C11G A14G A20U C27G C29U C62U, the yeast fitness is reported as ≤ 0.5.
With C11G A14G A21U A36G the yeast fitness was ≤ 0.5.
Work on C11A U47G yielded a yeast fitness of 0.542.
For C11G C24G C27A U28C C33U A65U, the yeast fitness was ≤ 0.5.
Work on C11G A14C C24G A36C G68A yielded a yeast fitness of 0.584.
For C11G A15C C62G, the yeast fitness was ≤ 0.5.
Variant C11G C29A C61U has a yeast fitness of 0.504.
In the case of C11G C27G G67A, the yeast fitness is reported as ≤ 0.5.
Work on C11A U26G G44A G52A yielded a yeast fitness of 0.55.
Work on C11G A15G C22A U26A A40U C62A yielded a yeast fitness of 0.638.
In the case of C11G A14C C55G A57U G67A, the yeast fitness is reported as ≤ 0.5.
With C11A U13C G23C U32G C34A the yeast fitness was ≤ 0.5.
For C11G C31A G39A, the yeast fitness was ≤ 0.5.
For C11G A36G G52A, the yeast fitness was ≤ 0.5.
Work on C11G C27U A36U A37U G41C A43C C49G C62G yielded a yeast fitness of 0.604.
In the case of C11G A20U C24A G25C A70G, the yeast fitness is reported as ≤ 0.5.
With C11A U35A C61U G67A the yeast fitness was ≤ 0.5.
In the case of C11G A36C C49A, the yeast fitness is reported as ≤ 0.5.
For C11G C29U G52A, the yeast fitness was ≤ 0.5.
Variant C11G G17A C24U C29G has a yeast fitness of 0.6.
Work on C11G C62A A70C yielded a yeast fitness of 0.563.
For C11G A36C G41A C66U, the yeast fitness was ≤ 0.5.
With C11G C31U C46G G63A the yeast fitness was ≤ 0.5.
With C11A U16C A21G G68A the yeast fitness was ≤ 0.5.
In the case of C11G G12A C31G A69C, the yeast fitness is reported as ≤ 0.5.
C11G G18C U26C C31G C46U C60G C61G A65C showed a yeast fitness of 0.61.
With C11G C34A A45G U54A the yeast fitness was ≤ 0.5.
For C11G U13G C30U U32A A37G A40U A57U, the yeast fitness was ≤ 0.5.
With C11A U19C C24G C30U C31U C61U G67C the yeast fitness was ≤ 0.5.
C11G G58A showed a yeast fitness of 0.722.
With C11G C24U U28C C66G the yeast fitness was ≤ 0.5.
In the case of C11G C62U A65U, the yeast fitness is reported as 0.525.
In the case of C11G C30A C31G G50A, the yeast fitness is reported as ≤ 0.5.
In the case of C11G A45G C49U C55A A70U, the yeast fitness is reported as ≤ 0.5.
In the case of C11G G25A C62U, the yeast fitness is reported as ≤ 0.5.
For C11G A36C G56A A70U, the yeast fitness was ≤ 0.5.
For C11G C30U C31A A40U C49A, the yeast fitness was ≤ 0.5.
Variant C11G C29U A36C A42G has a yeast fitness of 0.718.
C11A U13C C49U U54C C61G C66U gave a yeast fitness of 0.64.
For C11G C22A C46G, the yeast fitness was ≤ 0.5.
In the case of C11G C34A A36U G48A G52C C60A, the yeast fitness is reported as 0.646.
In the case of C11A U16C A21G C55A, the yeast fitness is reported as ≤ 0.5.
C11G C34U U35A C55U showed a yeast fitness of 0.59.
In the case of C11G A36C, the yeast fitness is reported as ≤ 0.5.
In the case of C11A U32C A65U, the yeast fitness is reported as 0.565.
For C11G C30U A37U, the yeast fitness was ≤ 0.5.
For C11A U19C C60U, the yeast fitness was ≤ 0.5.
Work on C11G G12A C27G yielded a yeast fitness of 0.669.
In the case of C11G C27G, the yeast fitness is reported as ≤ 0.5.
In the case of C11G C27A A36G G38A A65C, the yeast fitness is reported as ≤ 0.5.
For C11G U13G C33G G41A G63A A69C, the yeast fitness was ≤ 0.5.
For C11A U28C A43G A65C, the yeast fitness was ≤ 0.5.
Variant C11G U16A G23C C30U C34U A69U has a yeast fitness of 0.844.
With C11G A15U C24G A40G the yeast fitness was ≤ 0.5.
For C11G A15U A36U C66U, the yeast fitness was ≤ 0.5.
For C11G G25A C34G, the yeast fitness was ≤ 0.5.
For C11G C29A U54A A57U, the yeast fitness was ≤ 0.5.
In the case of C11G C24U C62U G68C, the yeast fitness is reported as ≤ 0.5.
With C11G C27U U47A G52C the yeast fitness was ≤ 0.5.
C11G C30G C31G U32A C55G G67A showed a yeast fitness of 0.696.
For C11G C29U C46G, the yeast fitness was ≤ 0.5.
